pIC50: −log10 of the molar value. The source made the active and inactive calls.
Columns and labels:
[1] = test system: Escherichia coli; assay: Agonist activity at LasR in Escherichia coli at 100 uM
[2] = test system: Escherichia coli; assay: Antagonist activity at LasR in Escherichia coli assessed as reduction of AHL-induced GFP production at 100 uM
[3] = test system: Pseudomonas aeruginosa; assay: Inhibition of quorum sensing activity in wild-type Pseudomonas aeruginosa PA14 assessed as inhibition of pyocyanin production by spectrophotometry relative to control; assay type: functional
How it was run: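 Pyocyanin produced by wild-type PA14, read by absorbance at 695 nm, across a range of compound levels. IC50 derived from the dose–response.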

[4] = test system: Escherichia coli; assay: Antagonist activity at RhlR in Escherichia coli assessed as reduction of AHL-induced GFP production at 100 uM
[5] = test system: Escherichia coli; assay: Agonist activity at RhlR in Escherichia coli at 100 uM
[6] = test system: Pseudomonas aeruginosa; assay: Inhibition of quorum sensing activity in wild-type Pseudomonas aeruginosa PA14 assessed as inhibition of pyocyanin production at 100 uM by spectrophotometry relative to control; assay type: functional
How it was run: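 Wild-type P. aeruginosa PA14 cultures exposed to compound at 100 μM. Pyocyanin read as absorbance at 695 nm. Efficacy scaled so that wild-type pyocyanin level = 0% and absorbance equal to background medium = 100%.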

[7] = test system: Pseudomonas aeruginosa; assay: Antimicrobial activity against wild-type Pseudomonas aeruginosa PA14; assay type: functional
[8] = Effect on pyocyanin oxidation state in cell free culture fluid up to 17 hrs by spectrophotometry; assay type: ADME
How it was run: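 Cell-free culture fluids already containing pyocyanin incubated with compound, to test for a change in pyocyanin oxidation state independent of its production.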

SMILES | Efficacy [6] [%] | Activity [7] | further results
O=C(CCCCCOc1cccc(F)c1)Nc1ccnc(C(F)(F)F)c1 | 103 | inactive | Activity [1]: inactive; Activity [2]: inactive; pIC50 [3]: 5.20; Activity [4]: inactive; Activity [5]: inactive
O=C(CCCCCOc1ccccc1Br)Nc1ccnc(C(F)(F)F)c1 | 94 | inactive | 
CCCCCCCCCCCC(=O)Nc1c(F)c(F)nc(F)c1F | -12 | inactive | 
O=C(CCCCCOc1ccc(Br)cc1)Nc1ccnc(C(F)(F)F)c1 | 88 | inactive | 
O=C(CCCCCOc1cccc(I)c1)Nc1ccnc(C(F)(F)F)c1 | 95 | inactive | 
O=C(CCCCCOc1cccc(Br)c1)Nc1cccc(C(F)(F)F)c1 | 62 | inactive | 
O=C(CCCCCOc1c(F)c(F)c(F)c(F)c1F)Nc1ccnc(C(F)(F)F)c1 | 21 | inactive | 
O=C(CCCOc1cccc(Br)c1)Nc1ccnc(C(F)(F)F)c1 | 43 | inactive | 
CCCCCCCCCCCC(=O)Nc1ccnc(F)c1 | 70 | inactive | Activity [1]: inactive; Activity [2]: inactive; pIC50 [3]: 5.36; Activity [4]: inactive; Activity [5]: inactive
CCCCCCCCCCCC(=O)OCc1ccncc1 | -15 | inactive | 
CCCCCCCCCCCC(=O)Nc1ccnc(C(F)(F)F)c1 | 27 | inactive | 
CCCCCCCCCCCC(=O)Nc1ccccn1 | 55 | inactive | 
COc1nccc(NC(=O)CCCCCOc2cccc(Br)c2)n1 | 16 | inactive | 
O=C(CCCCCOc1ccccc1O)Nc1ccnc(C(F)(F)F)c1 | 95 | inactive | 
CCCCCCCCCC(=O)CC(=O)Nc1ccnc(F)c1 | -8.5 | inactive | 
CCCCCCCCCCCCNC(=O)c1ccncc1 | 13 | inactive | 
CCCCCCCCCCCC(=O)Nc1cccnc1 | 34 | inactive | 
CCCCCCCCCC(=O)CC(=O)Nc1cnccn1 | 21 | inactive | 
CCCCCCCCCCCCCCCCOC(=O)C1COc2ccccc21 (stereo not given) | 1.5 | inactive | 
COc1cc(NC(=O)CCCCCCCOc2cccc(Br)c2)ccn1 | 60 | inactive | 
O=C(CCCCCOc1cccc(Br)c1)Nc1ccncc1 | 53 | inactive | 
CCCCCCCCCC(=O)CC(=O)Nc1ncccn1 | -0.51 | inactive | 
CCCCCCCCCCCC(=O)Nc1ccncc1 | 28 | inactive | 
N#Cc1cccc(OCCCCCC(=O)Nc2ccnc(C(F)(F)F)c2)c1 | 0.48 | inactive | 
COc1cc(NC(=O)CCCCCOc2cccc(Br)c2)nc(OC)n1 | 15 | inactive | 
CCCCCCCCCCCC(=O)Nc1ncccn1 | 23 | inactive | 

SMILES | Efficacy [6] [%] | Activity [7] | further results
O=C(CCCCOc1cccc(Br)c1)Nc1ccnc(C(F)(F)F)c1 | 95 | inactive | 
O=C(CCCOc1cccc(Br)c1)Nc1ccncc1 | 21 | inactive | 
CCCCCCCCCCCC(=O)O/N=C1\COc2ccccc21 | 12 | inactive | 
CCCCCCCCCCCC(=O)NCc1ccncc1 | 7.7 | inactive | 
COc1cc(NC(=O)CCCCOc2cccc(Br)c2)ccn1 | 81 | inactive | 
O=C(CCCCCOc1cccc(Cl)c1)Nc1ccnc(C(F)(F)F)c1 | 101 | inactive | 
O=C(CCCOc1cccc(Br)c1)Nc1ccnc(F)c1 | 32 | inactive | 
O=C(CCCCCOc1cccc([N+](=O)[O-])c1)Nc1ccnc(C(F)(F)F)c1 | 39 | inactive | 
CCCCCCCCCCCC(=O)Nc1ccc2[nH]ccc2c1 | -11 | inactive | 
O=C(CCCCCOc1ccc(F)cc1F)Nc1ccnc(C(F)(F)F)c1 | 49 | inactive | 
CCCCCCCCCCCC(=O)Nc1ccc2c(c1)c1ccccc1n2CC | -1 | inactive | 
O=C(CCCCCNc1cccc(F)c1)Nc1ccnc(C(F)(F)F)c1 | 100 | inactive | 
COc1cc(NC(=O)CCCCCOc2cccc(Br)c2)ncn1 | 41 | inactive | 
CCCCCCCCCCCC(=O)Nc1cnccn1 | -38 | inactive | 
CCCCCCCCCC(=O)CC(=O)Nc1cccnc1 | 10 | inactive | 
CCCCCCCCCCCC(=O)Nc1ccnc(OC)c1 | -5.1 | inactive | 
CCCCCCCCCCCC(=O)Nc1ccncc1C(F)(F)F | -17 | inactive | 
O=C(CCCCCOc1ccccc1F)Nc1ccnc(C(F)(F)F)c1 | 78 | inactive | 
COc1cc(NC(=O)CC(=O)CCCOc2cccc(Br)c2)ccn1 | 40 | inactive | 
O=C(CCCCCSc1cccc(F)c1)Nc1ccnc(C(F)(F)F)c1 | 94 | inactive | 
CCCCCCCCCCCCNC(=O)Cc1c[nH]c2ccccc12 | 0.6 | inactive | 
O=C(CCCCCCOc1cccc(Br)c1)Nc1ccnc(C(F)(F)F)c1 | 23 | inactive | 
CCCCCCCCCC(=O)CC(=O)Nc1ccc2c(c1)c1ccccc1n2CC | 9.3 | inactive | 
CCCCCCCCCCCC(=O)Nc1cc(C)nc2ccccc12 | -24 | inactive | 
O=C(CCCCCOc1cccc(Br)c1)Nc1cc(C(F)(F)F)cc(C(F)(F)F)c1 | 44 | inactive | 
CCCCCCCCCCCC(=O)N1CCN(c2ccncc2)CC1 | -42 | inactive | 

SMILES | Efficacy [6] [%] | Activity [7] | further results
CCCCCCCCCC(=O)CC(=O)Nc1ccncc1 | 63 | inactive | Activity [1]: inactive; Activity [2]: inactive; pIC50 [3]: 6.80; Stability [8]: Stable; Activity [4]: inactive; Activity [5]: inactive
O=C(CCCCCOc1cccc(C(F)(F)F)c1)Nc1ccnc(C(F)(F)F)c1 | 59 | inactive | 
CCCCCCCCCCCCNC(=O)c1c[nH]c2ccccc12 | 4.4 | inactive | 
CCCCCCCCCC(=O)CC(=O)Nc1ccccn1 | 44 | inactive | 
CCCCCCCCCCCC(=O)Nc1ccnc(C)c1 | -19 | inactive | 
O=C(CCCCCOc1cccc(Br)c1)Nc1ccnc(F)c1 | 31 | inactive | 
O=C(CCCCCOc1cccc(Br)c1)Nc1ccncc1C(F)(F)F | 15 | inactive | 
CCCCCCCCCCCC(=O)Nc1ccnc(Br)c1 | 34 | inactive | 
CCCCCCCCCCCCNC(=O)c1cc2ccccc2n1C | -9.2 | inactive | 
COc1cc(NC(=O)CCCCCOc2cccc(Br)c2)ccn1 | 73 | inactive | 
COc1cc(NC(=O)CCCOc2cccc(Br)c2)ccn1 | 20 | inactive | 
O=C(CCCCC#Cc1cccc(F)c1)Nc1ccnc(C(F)(F)F)c1 | 97 | inactive | 
COc1cc(NC(=O)CCCCCCOc2cccc(Br)c2)ccn1 | 75 | inactive | 
O=C(CCCCCOc1c(F)cccc1F)Nc1ccnc(C(F)(F)F)c1 | 66 | inactive | 
CCCCCCCCCC(=O)CC(=O)Nc1ccnc(OC)c1 | 24 | inactive | 
Cc1cccc(OCCCCCC(=O)Nc2ccnc(C(F)(F)F)c2)c1 | 81 | inactive | 
O=C(CCCCCOc1cccc(Br)c1)Nc1ccncn1 | 27 | inactive | 
CCCCCCCCCCCC(=O)Nc1ccncn1 | 55 | inactive | 
CCCCCCCCCC(=O)CC(=O)Nc1ccncn1 | 64 | inactive | 
Cc1cc(NC(=O)CCCCCOc2cccc(Br)c2)ccn1 | 80 | inactive | 
O=C(CCCCCOc1cccc(Br)c1)Nc1ccnc(Cl)c1 | 89 | inactive | 
O=C(CCCCCOc1cccc(O)c1)Nc1ccnc(C(F)(F)F)c1 | 70 | inactive | 
O=C(CCCCCOc1ccc(F)cc1)Nc1ccnc(C(F)(F)F)c1 | 54 | inactive | 
CCCCCCCCCCCC(=O)Nc1ccc2oc3c(c2c1)CCCC3 | 6.1 | inactive | 
O=C(CCCCCCc1cccc(F)c1)Nc1ccnc(C(F)(F)F)c1 | 96 | inactive | 

— ChEMBL document CHEMBL3407471, “Development of potent inhibitors of pyocyanin production in Pseudomonas aeruginosa” (J Med Chem, 2015)
